The values below come from ChEMBL document CHEMBL1781892, “Microwave assisted synthesis and structure-activity relationship of 4-hydroxy-N'-[1-phenylethylidene]-2H/2-methyl-1,2-benzothiazine-3-carbohydrazide 1,1-dioxides as anti-microbial agents” (2011).

For assay [1], the system named is Aspergillus flavus. In words: Antifungal activity against Aspergillus flavus using 1 x 10^5 spore/100 uL after 72 hrs by microdilution method. The format is functional.
Assay [2] deals with Aspergillus flavus. In words: Antifungal activity against Aspergillus flavus using 1 x 10^5 spore/100 uL assessed as 99.5% fungal killing of original inoculum after 72 hrs by microdilution method. In kind it is functional. (In broth dilution the organism is exposed to a series of concentrations in liquid medium.)
Assay [3] in a line: Antifungal activity against Trichoderma reesei using 1 x 10^5 spore/100 uL assessed as 99.5% fungal killing of original inoculum after 72 hrs by microdilution method. The format is functional.
In assay [4] the test system is Aspergillus niger. In words: Antifungal activity against Aspergillus niger using 1 x 10^5 spore/100 uL after 72 hrs by microdilution method. The format is functional.
In assay [5] the test system is Aspergillus niger. Put plainly: Antifungal activity against Aspergillus niger using 1 x 10^5 spore/100 uL assessed as 99.5% fungal killing of original inoculum after 72 hrs by microdilution method. The format is functional.
The next assay deals with Salmonella typhi. Put plainly: Antibacterial activity against Salmonella typhi using 1 x 10^4 CFU/ml inoculum after 24 hrs by microdilution method. In kind it is functional, Salmonella enterica subsp. enterica serovar Typhi.
Assay [6] has as its system Aspergillus fumigatus. Put plainly: Antifungal activity against Aspergillus fumigatus using 1 x 10^5 spore/100 uL after 72 hrs by microdilution method. In kind it is functional.
Assay [7] has as its system Aspergillus fumigatus. In words: Antifungal activity against Aspergillus fumigatus using 1 x 10^5 spore/100 uL assessed as 99.5% fungal killing of original inoculum after 72 hrs by microdilution method. In kind it is functional.
A further assay deals with Pseudomonas aeruginosa. Put plainly: Antibacterial activity against Pseudomonas aeruginosa using 1 x 10^4 CFU/ml inoculum after 24 hrs by microdilution method. The format is functional.
For assay [8], the system named is Curvularia australiensis. In words: Antifungal activity against Drechslera australiensis using 1 x 10^5 spore/100 uL after 72 hrs by microdilution method. The format is functional.
In another assay the test system is Bacillus cereus. In words: Antibacterial activity against Bacillus cereus using 1 x 10^4 CFU/ml inoculum after 24 hrs by microdilution method. In kind it is functional.
The subject of the next assay is Staphylococcus aureus. In words: Antibacterial activity against Staphylococcus aureus using 1 x 10^4 CFU/ml inoculum after 24 hrs by microdilution method. In kind it is functional.
In assay [9] the test system is Trichoderma viride. Put plainly: Antifungal activity against Trichoderma viride using 1 x 10^5 spore/100 uL after 72 hrs by microdilution method. In kind it is functional.
For a further assay, the system named is Bacillus thuringiensis. Put plainly: Antibacterial activity against Bacillus thuringiensis using 1 x 10^4 CFU/ml inoculum after 24 hrs by microdilution method. The format is functional.
Assay [10] in a line: Antifungal activity against Trichoderma reesei using 1 x 10^5 spore/100 uL after 72 hrs by microdilution method. The format is functional. The method, boiled down: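 Spores washed from malt agar cultures with sterile 0.85% saline plus 0.1% Tween 80, adjusted to about 1.0×10^5 per 100 µl well. Compounds from a 1 mg/ml DMSO stock were serially diluted in malt broth with inoculum in 96-well plates and incubated 72 h at 28 °C. MIC is the lowest concentration with no visible growth under a binocular microscope. DMSO served as negative control.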

Another assay has as its system Escherichia coli. Put plainly: Antibacterial activity against Escherichia coli using 1 x 10^4 CFU/ml inoculum after 24 hrs by microdilution method. The format is functional.
Assay [11] relates to Curvularia australiensis. In words: Antifungal activity against Drechslera australiensis using 1 x 10^5 spore/100 uL assessed as 99.5% fungal killing of original inoculum after 72 hrs by microdilution method. In kind it is functional.
For another assay, the system named is Bacillus subtilis. In words: Antibacterial activity against Bacillus subtilis using 1 x 10^4 CFU/ml inoculum after 24 hrs by microdilution method. In kind it is functional.
Assay [12] relates to Trichoderma viride. In words: Antifungal activity against Trichoderma viride using 1 x 10^5 spore/100 uL assessed as 99.5% fungal killing of original inoculum after 72 hrs by microdilution method. In kind it is functional.

As for `COc1cccc(/C(C)=N/NC(=O)C2=C(O)c3ccccc3S(=O)(=O)N2C)c1`, the MIC was found to be 92.6 ×10⁻² umol in the assay with Aspergillus flavus [1]; 90.1 ×10⁻² umol with Aspergillus niger [4]; 29.4 ×10⁻² umol in the assay on Salmonella typhi; 85.7 ×10⁻² umol with Aspergillus fumigatus [6]; 26.8 ×10⁻² umol with Pseudomonas aeruginosa; 81.7 ×10⁻² umol against Curvularia australiensis [8]. For the same molecule, the MIC against Bacillus cereus amounted to 7 ×10⁻² umol; in the assay on Staphylococcus aureus, 24.1 ×10⁻² umol; in the assay on Trichoderma viride [9] it was 80.5 ×10⁻² umol; in the assay with Bacillus thuringiensis, 7.8 ×10⁻² umol; in assay [10], 79.6 ×10⁻² µmol; against Escherichia coli it was 25.6 ×10⁻² umol. The molecule also showed an MIC in the assay on Bacillus subtilis of 7.7 ×10⁻² umol. The MFC in the assay on Aspergillus flavus [2] worked out at 188.9 ×10⁻² umol; in assay [3], 159 ×10⁻² µmol; in the assay on Aspergillus niger [5], 190 ×10⁻² umol; in the assay on Aspergillus fumigatus [7], 168.2 ×10⁻² umol; in the assay on Curvularia australiensis [11], 154.8 ×10⁻² umol; with Trichoderma viride [12] it was 160.4 ×10⁻² umol.

In the case of `C/C(=N\NC(=O)C1=C(O)c2ccccc2S(=O)(=O)N1C)c1ccc(O)cc1`, the MIC with Aspergillus flavus [1] is recorded as >100 ×10⁻² umol; against Aspergillus niger [4], >100 ×10⁻² umol; against Salmonella typhi, 25.1 ×10⁻² umol; in the assay with Aspergillus fumigatus [6], >100 ×10⁻² umol; in the assay on Pseudomonas aeruginosa, 22.1 ×10⁻² umol; in the assay with Curvularia australiensis [8] it was >100 ×10⁻² umol. The MIC in the assay on Bacillus cereus is 4.6 ×10⁻² umol; against Staphylococcus aureus, 18.9 ×10⁻² umol; in the assay on Trichoderma viride [9], >100 ×10⁻² umol; against Bacillus thuringiensis, 5 ×10⁻² umol; in [10] it was > 100 ×10⁻² µmol; in the assay with Escherichia coli it was 21 ×10⁻² umol. In the assay with Bacillus subtilis, this molecule displayed an MIC of 4.8 ×10⁻² umol. Besides, the MFC with Aspergillus flavus [2] is >200 ×10⁻² umol; in assay [3], > 200 ×10⁻² µmol; in the assay with Aspergillus niger [5] it was >200 ×10⁻² umol; with Aspergillus fumigatus [7] it was >200 ×10⁻² umol; with Curvularia australiensis [11] it was >200 ×10⁻² umol; in the assay on Trichoderma viride [12] it was >200 ×10⁻² umol.

`C/C(=N\NC(=O)C1=C(O)c2ccccc2S(=O)(=O)N1)c1ccc(O)cc1`: the MIC in the assay with Aspergillus flavus [1] is reported as >100 ×10⁻² umol; against Aspergillus niger [4], >100 ×10⁻² umol; against Salmonella typhi, 25.2 ×10⁻² umol; in the assay with Aspergillus fumigatus [6], >100 ×10⁻² umol; with Pseudomonas aeruginosa, 22.6 ×10⁻² umol; in the assay on Curvularia australiensis [8], >100 ×10⁻² umol. The MIC in the assay on Bacillus cereus is 4.8 ×10⁻² umol; with Staphylococcus aureus, 19 ×10⁻² umol; with Trichoderma viride [9], >100 ×10⁻² umol; against Bacillus thuringiensis, 5 ×10⁻² umol; in [10], > 100 ×10⁻² µmol; in the assay with Escherichia coli, 21.3 ×10⁻² umol. Further, the MIC in the assay with Bacillus subtilis worked out at 4.9 ×10⁻² umol. Also, the MFC was >200 ×10⁻² umol with Aspergillus flavus [2]; > 200 ×10⁻² µmol in assay [3]; >200 ×10⁻² umol with Aspergillus niger [5]; >200 ×10⁻² umol in the assay on Aspergillus fumigatus [7]; >200 ×10⁻² umol in the assay on Curvularia australiensis [11]; >200 ×10⁻² umol in the assay with Trichoderma viride [12].

`C/C(=N\NC(=O)C1=C(O)c2ccccc2S(=O)(=O)N1)c1cccc(O)c1`: the MIC against Aspergillus flavus [1] is given as >100 ×10⁻² umol; in the assay on Aspergillus niger [4], >100 ×10⁻² umol; against Salmonella typhi, 23.5 ×10⁻² umol; in the assay on Aspergillus fumigatus [6], >100 ×10⁻² umol; in the assay with Pseudomonas aeruginosa, 21.2 ×10⁻² umol; in the assay with Curvularia australiensis [8], >100 ×10⁻² umol. For the same molecule, the MIC was 4.5 ×10⁻² umol against Bacillus cereus; 18.4 ×10⁻² umol in the assay on Staphylococcus aureus; >100 ×10⁻² umol against Trichoderma viride [9]; 4.4 ×10⁻² umol in the assay on Bacillus thuringiensis; > 100 ×10⁻² µmol in assay [10]; 19.7 ×10⁻² umol in the assay on Escherichia coli. In the assay with Bacillus subtilis, this molecule yielded an MIC of 4.6 ×10⁻² umol. Also, the MFC was >200 ×10⁻² umol in the assay with Aspergillus flavus [2]; > 200 ×10⁻² µmol in assay [3]; >200 ×10⁻² umol with Aspergillus niger [5]; >200 ×10⁻² umol with Aspergillus fumigatus [7]; >200 ×10⁻² umol with Curvularia australiensis [11]; >200 ×10⁻² umol in the assay with Trichoderma viride [12].

With `C/C(=N\NC(=O)C1=C(O)c2ccccc2S(=O)(=O)N1)c1ccc(F)cc1F`, the MIC in the assay with Aspergillus flavus [1] turned out to be 76.4 ×10⁻² umol; in the assay on Aspergillus niger [4] it was 76.6 ×10⁻² umol; in the assay with Salmonella typhi it was 33.2 ×10⁻² umol; against Aspergillus fumigatus [6], 69.8 ×10⁻² umol; with Pseudomonas aeruginosa it was 30.6 ×10⁻² umol; with Curvularia australiensis [8] it was 72.3 ×10⁻² umol. The MIC with Bacillus cereus turned out to be 7.8 ×10⁻² umol; with Staphylococcus aureus, 28.1 ×10⁻² umol; against Trichoderma viride [9] it was 72 ×10⁻² umol; against Bacillus thuringiensis it was 8.2 ×10⁻² umol; in [10], 69 ×10⁻² µmol; in the assay with Escherichia coli, 29.2 ×10⁻² umol. The molecule further yielded an MIC in the assay on Bacillus subtilis of 8 ×10⁻² umol. The MFC stood at 168.7 ×10⁻² umol in the assay on Aspergillus flavus [2]; 138 ×10⁻² µmol in assay [3]; 160.3 ×10⁻² umol with Aspergillus niger [5]; 118.2 ×10⁻² umol in the assay on Aspergillus fumigatus [7]; 145.7 ×10⁻² umol with Curvularia australiensis [11]; 139.6 ×10⁻² umol in the assay with Trichoderma viride [12].

As to `C/C(=N\NC(=O)C1=C(O)c2ccccc2S(=O)(=O)N1)c1ccccc1O`, the MIC with Aspergillus flavus [1] is listed as >100 ×10⁻² umol; in the assay with Aspergillus niger [4], >100 ×10⁻² umol; in the assay with Salmonella typhi it was 22.7 ×10⁻² umol; in the assay on Aspergillus fumigatus [6], >100 ×10⁻² umol; against Pseudomonas aeruginosa, 20.6 ×10⁻² umol; against Curvularia australiensis [8], >100 ×10⁻² umol. Further, the MIC against Bacillus cereus is 4.2 ×10⁻² umol; in the assay on Staphylococcus aureus it was 17.8 ×10⁻² umol; in the assay on Trichoderma viride [9] it was >100 ×10⁻² umol; against Bacillus thuringiensis it was 4.1 ×10⁻² umol; in assay [10], > 100 ×10⁻² µmol; against Escherichia coli it was 19.9 ×10⁻² umol. In the assay with Bacillus subtilis, this molecule gave an MIC of 4.4 ×10⁻² umol. Further, the MFC in the assay with Aspergillus flavus [2] is >200 ×10⁻² umol; in assay [3], > 200 ×10⁻² µmol; in the assay with Aspergillus niger [5] it was >200 ×10⁻² umol; with Aspergillus fumigatus [7] it was >200 ×10⁻² umol; with Curvularia australiensis [11], >200 ×10⁻² umol; in the assay with Trichoderma viride [12] it was >200 ×10⁻² umol.

For `COc1ccc(/C(C)=N/NC(=O)C2=C(O)c3ccccc3S(=O)(=O)N2)cc1`, the MIC is recorded as 86.2 ×10⁻² umol in the assay with Aspergillus flavus [1]; 87.3 ×10⁻² umol in the assay on Aspergillus niger [4]; 32.7 ×10⁻² umol with Salmonella typhi; 77.7 ×10⁻² umol against Aspergillus fumigatus [6]; 29.3 ×10⁻² umol in the assay with Pseudomonas aeruginosa; 81.1 ×10⁻² umol against Curvularia australiensis [8]. Also, the MIC in the assay on Bacillus cereus amounted to 7.8 ×10⁻² umol; against Staphylococcus aureus, 26.7 ×10⁻² umol; with Trichoderma viride [9], 80.5 ×10⁻² umol; against Bacillus thuringiensis, 7.8 ×10⁻² umol; in assay [10] it was 79.9 ×10⁻² µmol; with Escherichia coli, 27.8 ×10⁻² umol. Further, the MIC with Bacillus subtilis is reported as 7.5 ×10⁻² umol. Further, the MFC in the assay on Aspergillus flavus [2] amounted to 169.3 ×10⁻² umol; in assay [3], 160 ×10⁻² µmol; in the assay on Aspergillus niger [5], 179.5 ×10⁻² umol; with Aspergillus fumigatus [7], 153.6 ×10⁻² umol; in the assay with Curvularia australiensis [11], 159.6 ×10⁻² umol; in the assay on Trichoderma viride [12] it was 158.8 ×10⁻² umol.

As for `C/C(=N\NC(=O)C1=C(O)c2ccccc2S(=O)(=O)N1)c1ccc(I)cc1`, the MIC in the assay with Aspergillus flavus [1] amounted to 89.9 ×10⁻² umol; in the assay with Aspergillus niger [4], 91.5 ×10⁻² umol; against Salmonella typhi it was 33.4 ×10⁻² umol; against Aspergillus fumigatus [6], 82 ×10⁻² umol; in the assay on Pseudomonas aeruginosa, 30.9 ×10⁻² umol; with Curvularia australiensis [8], 74 ×10⁻² umol. Moreover, the MIC against Bacillus cereus turned out to be 9.1 ×10⁻² umol; with Staphylococcus aureus, 28.2 ×10⁻² umol; in the assay with Trichoderma viride [9], 71.3 ×10⁻² umol; with Bacillus thuringiensis it was 9.4 ×10⁻² umol; in assay [10] it was 70.3 ×10⁻² µmol; in the assay with Escherichia coli, 29.5 ×10⁻² umol. In the assay on Bacillus subtilis, the MIC turned out to be 9.5 ×10⁻² umol. The MFC in the assay on Aspergillus flavus [2] came out at 179.8 ×10⁻² umol; in assay [3] it was 134 ×10⁻² µmol; in the assay on Aspergillus niger [5], 166.1 ×10⁻² umol; with Aspergillus fumigatus [7], 159.2 ×10⁻² umol; in the assay with Curvularia australiensis [11] it was 145.8 ×10⁻² umol; in the assay on Trichoderma viride [12], 139.7 ×10⁻² umol.
